Sampled rows, rich in hits. Any-hit rate of the full collection: about 2.6%.
SENP7 inh: SENP7 protease inhibitors, primary screen, biochemical, luminescence, uHTS; recombinant SENP7, Z-RLRGG-aminoluciferin luminescence, 40 min; inhibition, % at 5 µM; Sentrin-specific protease 7 (Homo sapiens), Q9BQF6; AID 434973, 2010; 330,000 compounds, 1.5% hits;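 active means inhibition above about 50% at the single test dose, limit read from the data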
Target sequence (Q9BQF6 706-1050 limits assumed): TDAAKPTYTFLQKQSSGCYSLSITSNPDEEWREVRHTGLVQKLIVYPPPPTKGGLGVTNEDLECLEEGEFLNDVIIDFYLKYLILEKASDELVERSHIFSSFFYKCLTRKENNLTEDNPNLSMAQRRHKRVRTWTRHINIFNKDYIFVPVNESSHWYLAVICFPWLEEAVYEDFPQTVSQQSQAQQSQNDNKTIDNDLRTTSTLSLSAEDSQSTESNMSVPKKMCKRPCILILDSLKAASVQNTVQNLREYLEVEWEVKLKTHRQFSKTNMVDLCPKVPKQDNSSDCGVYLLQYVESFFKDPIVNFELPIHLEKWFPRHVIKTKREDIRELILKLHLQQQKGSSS
SENP1 inh: human SENP1 catalytic domain inhibitors, primary screen, biochemical, FRET, uHTS; recombinant SENP1 catalytic domain, CyPet-SUMO1-YPet FRET cleavage; inhibition, % at 10 µM; 360,000 compounds, 0.21% hits;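 active means inhibition at least 30% at 10 µM, raw YFP signal under a set limit, fluorescence ratio 0.5 to 1.5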
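material = recombinant human SENP1 catalytic domain, His6-tagged | quantity = 20 pM enzyme | reagent = 25 nM SUMO1 FRET substrate | compound dosing = 10 µM single point, 0.5% DMSO | timing = 50 min enzyme reaction, room temperature, light-protected | detection = FRET, CFP and YFP emission | control set = no-enzyme low, enzyme-DMSO high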
SENP8 block-1: human SENP8 protease inhibitors, primary screen, biochemical, fluorescence, Nedd8 protein substrate, uHTS. Sentrin-specific protease 8 (Homo sapiens), Q96LD8. recombinant SENP8. inhibition, % at 20 µM. 360,000 compounds, 0.64% hits. AID 602440, 2012; in the data active means inhibition mostly above about 40%, no sharp cut-off; inactive means mostly below about 27%
Target sequence (Q96LD8 whole entry, looked up): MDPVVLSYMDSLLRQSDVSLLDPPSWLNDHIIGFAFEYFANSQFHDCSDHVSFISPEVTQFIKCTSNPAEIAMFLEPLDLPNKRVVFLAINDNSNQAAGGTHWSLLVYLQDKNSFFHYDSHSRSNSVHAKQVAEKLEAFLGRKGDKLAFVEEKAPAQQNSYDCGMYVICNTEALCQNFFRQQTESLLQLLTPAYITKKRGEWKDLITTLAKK
Platelet DG rel: inhibitors of platelet dense granule secretion, primary screen, cell-based, MLPCN, human platelets; human platelet-rich plasma, SFLLRN dense granule ATP release, luminescence; inhibition, %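 (compounds screened at 7.5 µM in platelet-rich plasma)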; 300,000 compounds, 0.22% hits;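 active means mean replicate score, as percent of positive control, at or above 50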
SENP8 block-2: SENP8 protease inhibitors, primary screen, biochemical, luminescence. AID 2540, 2010. purified SENP8, Z-RLRGG-aminoluciferin cleavage. inhibition, % at 10 µM. 330,000 compounds, 1.2% hits. Sentrin-specific protease 8 (Homo sapiens), Q96LD8; in the data active means inhibition above about 50%
SENP6 block: SENP6 protease inhibitors, primary screen, biochemical, luminescence, uHTS. Recombinant SENP6 catalytic domain, aminoluciferin luminescence. inhibition, % at 10 µM. 330,000 compounds, 1.8% hits. Sentrin-specific protease 6 (Homo sapiens), Q9GZR1. AID 2599, 2010;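 active means inhibition above about 50% at the single tested dose, limit read from the data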
SENP8 conf: human SENP8 protease inhibitors, confirmation, biochemical, Nedd8 protein substrate, single concentration; shares compounds with SENP8 block-1; purified SENP8, Nedd8-AMC/pro-Nedd8 cleavage fluorescence, 30 min; inhibition, % at 25 µM; 1,400 compounds, 15% hits; AID 624319, 2012; in the data active means inhibition mostly above about 39%, no sharp cut-off; inactive means mostly below about 34%
Each line names hits and unclear results; the compound was inactive in the other large screens (follow-up assays come after a bar, where shown).

COc1ccc(C(=O)NCC(C)(C)CNC(=O)c2ccc(OC)c(OC)c2)cc1OC	none
CCOC(=O)c1ccc(NC(=O)CN2CCc3ccccc3C2)cc1	SENP8 block-1 49 | SENP8 conf 47
CCCCNC(=O)C1Cc2cc(S(=O)(=O)N3CCCCC3)ccc2N1C(C)=O (stereo not given)	none
CCC(=O)Nc1c(C(=O)N2CCCCCC2)cnn1-c1ccc(C)c(C)c1	none
O=C1c2cc(F)ccc2-n2c1nc1ccccc1c2=O	SENP8 block-1 41.8 | SENP8 conf 60.5
CC(C)(C)c1cc(CCC(=O)NCCc2ccccn2)cc(C(C)(C)C)c1O	none
Nc1n[nH]c(N)c1N=Nc1cccc(F)c1	none
CCc1cc([N+](=O)[O-])cc(CC)c1N	SENP8 block-1 45 | SENP8 conf inactive
COC(=O)C1=C(C)NC(C)=C(C(=O)OC)C1c1ccc(-c2cccc([N+](=O)[O-])c2)o1	SENP8 block-1 46.6 | SENP8 conf inactive
O=C(COC(=O)c1cc(S(=O)(=O)N2CCOCC2)ccc1Cl)Nc1ccc2c(c1)OCO2	SENP8 block-1 45 | SENP8 conf inactive
CC1CCCCC1NC(=O)CSc1ccc([N+](=O)[O-])cc1 (stereo not given)	none
CC(=O)OCCNc1cc(SCc2ccco2)c2nonc2c1[N+](=O)[O-]	SENP8 block-1 76.5 (no result: SENP7 inh, SENP8 block-2, SENP6 block) | SENP8 conf inactive
COc1ccc(NC(=O)CN2CCc3ccccc3C2)cc1S(=O)(=O)N1CCOCC1	SENP8 block-1 47 | SENP8 conf inactive
CCc1ccc(S(=O)(=O)/N=C2\C=CC(=O)c3ccccc32)cc1	none (no result: SENP1 inh, SENP8 block-1)
Cc1nc(-[n+]2nc(-c3ccncc3)nn2-c2ccccc2)sc1C	SENP8 block-1 41.4 (no result: SENP7 inh, Platelet DG rel, SENP8 block-2, SENP6 block) | SENP8 conf inactive
O=C(Cn1cc([N+](=O)[O-])cn1)NCc1ccccc1	none
CCCCOC(=O)c1cccc(NC(=O)CC)c1	none
CC(C)(C)SCCNC(=O)CN1C(=O)c2cccc3cccc1c23	none
CCC(C)c1ccc(NC(=S)Nc2ccc(OC)cc2C)cc1 (stereo not given)	none
CC(=O)O[C@H]1C[C@@]2(O)[C@@H](OC(=O)c3ccccc3)C3[C@@](C)([C@@H](O)C[C@H]4OC[C@@]34OC(C)=O)[C@@H](O)[C@H](OC(C)=O)C(=C1C)C2(C)C (stereo not given in full)	SENP8 block-1 43 | SENP8 conf inactive
COCCNC(=S)NN=C1CCCCC1	SENP8 block-1 46.2 | SENP8 conf inactive
CC1CCCN(c2ccc(C(=O)Nc3ccc4c(c3)OCO4)cc2[N+](=O)[O-])C1 (stereo not given)	SENP8 block-1 43.0 | SENP8 conf inactive
Cc1cccc2nc(CSc3ccccc3N)cn12	none
Cc1ccc(S(=O)(=O)N(CC(=O)Nc2ccc(Cl)c([N+](=O)[O-])c2)C2CCCCC2)cc1	SENP8 block-1 45 | SENP8 conf inactive
O=C(COC(=O)c1cc(S(=O)(=O)N2CCOCC2)ccc1Cl)NCc1ccc2c(c1)OCO2	none (no result: Platelet DG rel)
Cc1cccc(CSc2nc3c(c(-c4cccs4)c2C#N)CN(C)CC3)c1	SENP8 block-1 39.5 | SENP8 conf inactive
COc1cc(NC(=O)c2ccccc2-n2cnnn2)cc(OC)c1	none
NC(=O)c1ccccc1-c1nc(-c2ccccc2)no1	none
O=C(CNc1ccc2c(c1)OCO2)N/N=C\c1ccccc1Cl	SENP8 block-1 61.4 | SENP8 conf inactive
Cc1ccc(-c2c(C#N)c(N)n(-c3ccc(C)cc3)c(=O)c2C#N)cc1	Platelet DG rel inconclusive
O=C(c1ncn(Cc2ccccc2)c1C(=O)N1CCc2ccccc2C1)N1CCc2ccccc2C1	SENP8 block-1 52 (no result: Platelet DG rel) | SENP8 conf 58
C[C@H](CCC(=O)O)[C@H]1CC[C@H]2[C@@H]3CC[C@@H]4C[C@H](O)CC[C@]4(C)[C@H]3CC[C@]12C	SENP8 block-1 64 (no result: Platelet DG rel) | SENP8 conf inactive
CCOc1ccc(C(=O)Nc2cc(NC(=O)c3ccc(OCC)c(Cl)c3)cc(C(=O)O)c2)cc1Cl	none
C/C(=N\NC(=O)CSc1nc(C)cc(C)n1)c1cccc([N+](=O)[O-])c1	none
Cc1cc(C)nc(NC(=NCCc2c[nH]c3ccccc23)NC(=O)C(C)(C)C)n1	SENP8 block-1 46.4 | SENP8 conf inactive
CS(=O)(=O)N(Cc1ccco1)CC(O)Cn1cc(C=O)c2ccccc21 (stereo not given)	none
O=C(CNC(=O)c1ccccc1F)N/N=C/c1cccs1	SENP8 block-1 42.0 | SENP8 conf inactive
COc1ccc(CNC(=O)Cn2cc([N+](=O)[O-])cn2)cc1	SENP8 block-1 44 | SENP8 conf inactive
Cc1ccc(Cn2cc(/C=C/C(=O)O)c(-c3ccccc3)n2)cc1	SENP8 block-1 43.0 | SENP8 conf inactive
COc1ccc(NCc2nnc(SCC(=O)Nc3ccccc3)n2C)cc1	SENP8 block-1 43 | SENP8 conf inactive
Cc1cc(=O)n2nc(N3CCCC(C(=O)NCc4ccccc4Br)C3)sc2n1 (stereo not given)	none
CC(C)[C@@H](C(=O)N[C@@H](CCc1ccc(O)cc1)C(=O)O)N(C)C(=O)[C@H](CO)NC(=O)[C@@H](O)[C@H](N)CCCCCCCCl	SENP8 block-1 55.1 (no result: SENP7 inh, Platelet DG rel, SENP8 block-2, SENP6 block) | SENP8 conf inactive
O=S(=O)(NCCc1cccs1)c1ccc(Br)cc1	none
O=C(Nc1nc(-c2ccc3c(c2)OCCO3)cs1)c1ccc(S(=O)(=O)N2CCCCC2)cc1	none
CN1CCc2nc(SCC(=O)Nc3ccc(OC(F)(F)F)cc3)c(C#N)c(-c3cccs3)c2C1	SENP8 block-1 44.8 | SENP8 conf inactive
Cc1c(C(=S)Nc2ccccc2)cnn1-c1ccc([N+](=O)[O-])cc1	SENP8 block-1 40.5 | SENP8 conf inactive
CCOc1ccc(-c2ccc3nnc(SCC(=O)NCC4CCCO4)n3n2)cc1 (stereo not given)	none
CC1=C(C(=O)N(C)C)CC(CC(=O)NCCN2CCOCC2)C(=O)N1Cc1ccc(F)cc1 (stereo not given)	none (no result: SENP7 inh, Platelet DG rel, SENP8 block-2, SENP6 block)
COC(=O)CN1C(=O)S/C(=C/c2ccc(N3CCCCC3)o2)C1=O	SENP8 block-1 41.9 | SENP8 conf inactive
CC1=NN(c2ccc(C(F)(F)F)cn2)C(=O)C1	SENP8 block-1 75 | SENP8 conf 58
Cc1ccccc1-c1nc(CS(=O)(=O)CC(=O)Nc2cc(F)ccc2F)c(C)o1	none
O=[N+]([O-])c1c(NCCCO)cc(SCc2ccco2)c2nonc12	SENP8 block-1 41.5 | SENP8 conf inactive
COc1ccc(NC(=O)Nc2cccnc2)cc1	none
